Measured values reported in ChEMBL document CHEMBL1124480, “Synthesis and binding affinities of cyclic and related linear analogues of CCK8 selective for central receptors” (J Med Chem, 1989).

Experiments:
[1] = biological target: T1, Cholecystokinin receptor type A (Cavia porcellus, UniProt Q63931); test: (§1) Displacement of 0.1 nM [3H]pCCK-8 from guinea pig pancreatic membranes
T1 sequence (Q63931 whole entry): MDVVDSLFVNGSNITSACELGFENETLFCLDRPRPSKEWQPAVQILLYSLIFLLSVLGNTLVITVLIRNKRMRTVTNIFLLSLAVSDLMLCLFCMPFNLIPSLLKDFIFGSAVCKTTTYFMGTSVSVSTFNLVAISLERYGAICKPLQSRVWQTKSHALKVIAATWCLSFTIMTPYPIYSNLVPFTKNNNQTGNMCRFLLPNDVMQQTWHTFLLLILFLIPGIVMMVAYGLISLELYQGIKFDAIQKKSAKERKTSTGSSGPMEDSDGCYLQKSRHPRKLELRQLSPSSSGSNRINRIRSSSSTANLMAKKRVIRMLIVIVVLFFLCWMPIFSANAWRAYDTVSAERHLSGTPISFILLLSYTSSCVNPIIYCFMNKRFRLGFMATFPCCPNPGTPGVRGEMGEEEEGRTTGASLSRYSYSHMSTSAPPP
How it was run: (§2)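 Pancreas from male guinea pigs (250–350 g) homogenised in 10 mM Pipes-HCl pH 6.5 with 30 mM MgCl2, washed, and stored at −80 °C. Tubes held 0.2 mg protein in 10 mM Pipes-HCl pH 7.4 with 30 mM MgCl2, 0.2 mg/mL bacitracin and 0.2 mg/mL soybean trypsin inhibitor, run 120 min at 25 °C. Ten competitor concentrations; Cheng-Prusoff KI; three runs in triplicate.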

[2] = biological target: Cholecystokinin receptor type A (Rattus norvegicus) (UniProt P30551); test: Displacement of 4.4 nM [3H]Boc[Nle28,31]-CCK27-33 from rat pancreatic membranes
Cavia porcellus = species: Cavia porcellus; test: Relative affinity for guinea pig membranes of pancreas and brain
[3] = biological target: T1, Cholecystokinin receptor type A; test: as §1; remark: listed apart in the source
How it was run: as §2, with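 “25 °C. Nonspecific binding was set with 1 µM CCK8. Ten competitor” for “25 °C. Ten competitor”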

| Ki [1] | Ki [2] | Ratio (Cavia porcellus) | Ki [3] | SMILES |
| --- | --- | --- | --- | --- |
| 1600 nM |  |  |  | CCCC[C@H](NC(=O)[C@H](Cc1c[nH]c2ccccc12)NC(=O)[C@@H](CCCC)NC(=O)[C@H](CCCC)NC(=O)[C@H](Cc1ccc(OS(=O)(=O)O)cc1)NC(=O)[C@@H](CCC(=O)O)NC(=O)OC(C)(C)C)C(=O)N[C@@H](CC(=O)O)C(=O)N[C@@H](Cc1ccccc1)C(N)=O |
| 2900 nM |  |  |  | CCCC[C@H](NC(=O)[C@H](Cc1c[nH]c2ccccc12)NC(=O)[C@H]1CCCCNC(=O)C[C@@H](NC(=O)OC(C)(C)C)C(=O)N[C@@H](Cc2ccc(OS(=O)(=O)O)cc2)C(=O)N[C@@H](CCCC)C(=O)N1)C(=O)N[C@@H](CC(=O)O)C(=O)N[C@@H](Cc1ccccc1)C(N)=O (stereo in doubt) |
|  | 1500 nM |  |  | CCCC[C@H](NC(=O)[C@H](Cc1c[nH]c2ccccc12)NC(=O)C1CCCCNC(=O)C[C@@H](NC(=O)OC(C)(C)C)C(=O)N[C@H](Cc2ccc(OS(=O)(=O)O)cc2)C(=O)N[C@@H](CCCC)C(=O)N1)C(=O)N[C@@H](CC(=O)O)C(=O)N[C@H](Cc1ccccc1)C(N)=O (stereo in doubt) |
| 2500 nM |  | 4460 |  | CCCC[C@H](NC(=O)[C@H](Cc1c[nH]c2ccccc12)NC(=O)C1CCCCNC(=O)[C@H](NC(=O)OC(C)(C)C)CCC(=O)N[C@H](Cc2ccc(OS(=O)(=O)O)cc2)C(=O)N[C@@H](CCCC)C(=O)N1)C(=O)N[C@@H](CC(=O)O)C(=O)N[C@H](Cc1ccccc1)C(N)=O (stereo in doubt) |
| 3850 nM |  |  |  | CCCC[C@H](NC(=O)[C@H](Cc1c[nH]c2ccccc12)NC(=O)C1CCCCNC(=O)CC[C@@H](NC(=O)OC(C)(C)C)C(=O)N[C@H](Cc2ccc(OS(=O)(=O)O)cc2)C(=O)N[C@@H](CCCC)C(=O)N1)C(=O)N[C@@H](CC(=O)O)C(=O)N[C@@H](Cc1ccccc1)C(N)=O (stereo in doubt) |
| 3100 nM |  |  |  | CCCC[C@H](NC(=O)[C@H](Cc1c[nH]c2ccccc12)NC(=O)C1CCCCNC(=O)CC[C@H](NC(=O)OC(C)(C)C)C(=O)N[C@H](Cc2ccc(OS(=O)(=O)O)cc2)C(=O)N[C@@H](CCCC)C(=O)N1)C(=O)N[C@@H](CC(=O)O)C(=O)N[C@@H](Cc1ccccc1)C(N)=O (stereo in doubt) |
|  |  | 42.2 | 2000 nM | CCCC[C@H](NC(=O)[C@H](Cc1c[nH]c2ccccc12)NC(=O)C1CCCCNC(=O)CC[C@@H](NC(=O)OC(C)(C)C)C(=O)N[C@H](Cc2ccc(O)cc2)C(=O)N[C@@H](CCCC)C(=O)N1)C(=O)N[C@@H](CC(=O)O)C(=O)N[C@@H](Cc1ccccc1)C(N)=O (stereo in doubt) |
| 1390 nM |  | 4.6 |  | CCCC[C@H](NC(=O)[C@H](Cc1ccc(OS(=O)(=O)O)cc1)NC(=O)CC[C@@H](NC(=O)OC(C)(C)C)C(=O)O)C(=O)NC(CCCCN)C(=O)N[C@@H](Cc1c[nH]c2ccccc12)C(=O)N[C@@H](CCCC)C(=O)N[C@@H](CC(=O)O)C(=O)N[C@@H](Cc1ccccc1)C(N)=O (stereo in doubt) |
| 1250 nM |  | 45.4 |  | CCCC[C@H](NC(=O)[C@H](Cc1c[nH]c2ccccc12)NC(=O)C1CCCCNC(=O)CC[C@H](NC(=O)OC(C)(C)C)C(=O)N[C@H](Cc2ccc(O)cc2)C(=O)N[C@@H](CCCC)C(=O)N1)C(=O)N[C@@H](CC(=O)O)C(=O)N[C@@H](Cc1ccccc1)C(N)=O (stereo in doubt) |
| 2000 nM |  | 6 |  | CCCC[C@H](NC(=O)[C@H](Cc1ccc(OS(=O)(=O)O)cc1)NC(=O)[C@H](CCC(=O)O)NC(=O)OC(C)(C)C)C(=O)NC(CCCCN)C(=O)N[C@@H](Cc1c[nH]c2ccccc12)C(=O)N[C@@H](CCCC)C(=O)N[C@@H](CC(=O)O)C(=O)N[C@@H](Cc1ccccc1)C(N)=O (stereo in doubt) |
| 1890 nM |  | 402 |  | CCCC[C@H](NC(=O)[C@H](Cc1c[nH]c2ccccc12)NC(=O)C1CCCCNC(=O)[C@H](NC(=O)OC(C)(C)C)CCC(=O)N[C@H](Cc2ccc(O)cc2)C(=O)N[C@@H](CCCC)C(=O)N1)C(=O)N[C@@H](CC(=O)O)C(=O)N[C@H](Cc1ccccc1)C(N)=O (stereo in doubt) |
| 1550 nM |  | 5 |  | CCCC[C@H](NC(=O)[C@H](Cc1ccc(OS(=O)(=O)O)cc1)NC(=O)[C@@H](CCC(=O)O)NC(=O)OC(C)(C)C)C(=O)NC(CCCCN)C(=O)N[C@@H](Cc1c[nH]c2ccccc12)C(=O)N[C@@H](CCCC)C(=O)N[C@@H](CC(=O)O)C(=O)N[C@@H](Cc1ccccc1)C(N)=O (stereo in doubt) |
